Key:
Canis familiaris [1] = assay: Effect on femoral blood flow (FBF) was studied, after intra arterial administration in anesthetized dogs relative to vinpocetine; format: functional, Canis lupus familiaris
Summary of the method: (§1)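 Compounds were given intraarterially to anesthetized dogs. Dose-response curves were built from peak response values. Potency was expressed as a ratio to vinpocetine, set at 1.0.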

Canis familiaris [2] = assay: Effect on vertebral blood flow (VBF) was studied, after intra arterial administration in anesthetized dogs relative to vinpocetine; format: functional, Canis lupus familiaris; summary of the method: as §1

SMILES | Potency ratio (Canis familiaris [1]) | Potency ratio (Canis familiaris [2])
CC[C@]12CCCN3CCc4c(n(c5cc(Br)ccc45)[C@@](O)(C(=O)OC)C1)[C@@H]32 [BROVINCAMINE] | 0.28 | 0.17
CCOC(=O)C1=C[C@]2(CC)CCCN3CCc4c(n1c1ccccc41)[C@@H]32 [VINPOCETINE] | 1 | 1
CC[C@@]12C=C(C(=O)OCCO[N+](=O)[O-])n3c4c(c5ccccc53)CCN(CCC1)[C@H]42 | 4.72 | 3.83
CC[C@@]12C=C(C(=O)OCCCCCCCCO[N+](=O)[O-])n3c4c(c5ccccc53)CCN(CCC1)[C@H]42 | 0.34 | 0.35
CC[C@@]12C=C(C(=O)OCCO[N+](=O)[O-])n3c4c(c5ccc(Br)cc53)CCN(CCC1)[C@H]42 | 0.36 | 0.58
CC[C@@]12C=C(C(=O)OCCCCCCCO[N+](=O)[O-])n3c4c(c5ccccc53)CCN(CCC1)[C@H]42 | 0.67 | 0.82
CC[C@@]12C=C(C(=O)OCCCO[N+](=O)[O-])n3c4c(c5ccccc53)CCN(CCC1)[C@H]42 | 1.91 | 1.85
CC[C@@]12C=C(C(=O)OCCCCCCO[N+](=O)[O-])n3c4c(c5ccccc53)CCN(CCC1)[C@H]42 | 0.84 | 0.99
CC[C@@]12C=C(C(=O)OCCCCCCCCCCCO[N+](=O)[O-])n3c4c(c5ccccc53)CCN(CCC1)[C@H]42 | 0.38 | 0.33
CC[C@@]12C=C(C(=O)OCCCCO[N+](=O)[O-])n3c4c(c5ccccc53)CCN(CCC1)[C@H]42 | 1.63 | 1.25
CC[C@@]12C=C(C(=O)OCCCCCCCCCO[N+](=O)[O-])n3c4c(c5ccccc53)CCN(CCC1)[C@H]42 | 0.15 | 0.33
CC[C@@]12C=C(C(=O)OCCCCCCCCCCO[N+](=O)[O-])n3c4c(c5ccccc53)CCN(CCC1)[C@H]42 | 0.16 | 0.48
CC[C@@]12C=C(C(=O)OCCCCCO[N+](=O)[O-])n3c4c(c5ccccc53)CCN(CCC1)[C@H]42 | 1.07 | 1.09
